# Screens as filed in PubChem BioAssay.
# PRMT1 inh: inhibitors of human PRMT1; Q99873; recombinant PRMT1, activity-based probe fluorescence polarization; inhibition, % at 2.79 µM; hit rate 1.3% among 370,000; AID 652257;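 active means inhibition above about 21% made by adding two undisclosed values, limit read from the data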
# Fh CTSL1 inh: cathepsin L1 inhibition, PFM18AAP counter-screen; recombinant F. hepatica cathepsin L1, Z-Leu-Arg-MCA fluorescence; inhibition, % at 5.96 µM; hit rate 0.49% among 300,000; AID 1906;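 active means inhibition above the mean of all tested compounds plus 3 SD, set per screening campaign, cut at about 17% in these data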
# PAD4 FP inh: PAD4 (human) enzyme inhibition | recombinant PAD4, RCA probe fluorescence polarization | inhibition, % at 6.36 µM | hit rate 0.41% among 330,000;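 active means percent inhibition above a cutoff equal to the mean of all tested compounds plus 3 SD, cut at about 15% in these data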
# TDP2 inh: blocks human TDP2 phosphodiesterase activity; O95551; recombinant TDP2, T5PNP hydrolysis, p-nitrophenol absorbance 415 nm; inhibition, % at 12.8 µM; hit rate 0.34% among 370,000;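 active means inhibition above the mean of all tested compounds plus 3 SD, set per campaign, cut at about 25% in these data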
# Target sequence (O95551 whole entry, looked up): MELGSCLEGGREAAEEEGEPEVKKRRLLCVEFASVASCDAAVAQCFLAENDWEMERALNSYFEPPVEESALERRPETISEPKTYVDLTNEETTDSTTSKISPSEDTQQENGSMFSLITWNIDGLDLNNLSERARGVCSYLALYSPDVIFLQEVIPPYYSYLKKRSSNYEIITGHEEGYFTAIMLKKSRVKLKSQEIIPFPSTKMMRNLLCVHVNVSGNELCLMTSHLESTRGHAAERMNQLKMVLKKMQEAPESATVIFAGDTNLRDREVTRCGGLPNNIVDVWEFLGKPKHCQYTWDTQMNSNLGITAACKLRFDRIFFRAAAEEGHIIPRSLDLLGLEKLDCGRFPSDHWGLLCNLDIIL
#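 Read-out basis: percent inhibition. System: recombinant human TDP2. Buffer or medium: Mg2+-containing Tris-HCl buffer, pH 7.5. Repeats: single replicate. Timing: reaction 2 h, 37 °C. Benchmarks: high control without enzyme, low control DMSO plus TDP2. Probe or stimulus: 5 mM T5PNP. Doses: 12.8 µM only. Measured by: epi absorbance of p-nitrophenol freed from T5PNP by hydrolysis.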
# GSTO1 counter: blocks human GSTO1 in RBBP9 counter-screen | P78417 | recombinant GSTO1, activity-based probe fluorescence polarization | inhibition, % at 5.96 µM | hit rate 1.1% among 300,000 | AID 1974;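 active means inhibition above the campaign mean inhibition plus 3 SD, cut at about 35% in these data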
# GSTO1 confirm: confirmation of human GSTO1 inhibitors; shares compounds with GSTO1 counter; recombinant GSTO1, probe fluorescence polarization; inhibition, % at 5.96 µM; hit rate 54% among 2,400; AID 2176;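 active means inhibition above the primary screen's cutoff, its mean inhibition plus 3 SD, cut at about 35% in these data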;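 further: loss of polarization as inhibitors block binding of rhodamine sulfonate ester activity probe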
# PAD4 confirm: PAD4 (human) inhibition, confirmed; shares compounds with PAD4 FP inh; recombinant PAD4, RCA probe fluorescence polarization; inhibition, % at 6.36 µM; hit rate 28% among 1,200;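 active means mean inhibition across replicates above the hit cutoff set by the earlier primary screen, cut at about 15% in these data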;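 further: inhibitors block active-site labeling by the probe so polarization falls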
# PRMT1 confirm: confirmation of human PRMT1 inhibitors; shares compounds with PRMT1 inh; recombinant His-PRMT1, activity-based probe fluorescence polarization; inhibition, % at 2.79 µM; hit rate 42% among 3,300; AID 687036;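 active means mean inhibition across replicates above the hit cutoff derived for the earlier primary screen, cut at about 22% in these data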
# TDP2 inh conf: confirmation of human TDP2 inhibitors; inhibition, % at 12.8 µM; recombinant human TDP2, absorbance read-out; shares compounds with TDP2 inh; hit rate 22% among 1,100; in the data active means inhibition above about 25%
# Numbers stand for hits; - = inactive; . = no result shown; ! = repeats disagree. Most compounds without a hit are left out; they make up all but 2.5% or so of the library.
SMILES,PRMT1 inh,Fh CTSL1 inh,PAD4 FP inh,TDP2 inh,GSTO1 counter,PAD4 confirm,others
CC(C)n1c(O)c(C=NCc2cccnc2)c(=O)[nH]c1=S,-,-,-,-,-,.,
Cc1ccc(C(=O)NC(O)C(Cl)(Cl)Cl)cc1 (centres undefined),-,-,-,-,-,.,
COc1cc2c(cc1OC)C(C(=O)N(C)C1CCCCC1)C1CCCCN1C2=O (centres undefined),-,-,-,-,-,.,
CCOC(=O)c1ccc(NC(=O)N2CC3CC(C2)c2cccc(=O)n2C3)cc1 (centres undefined),-,-,-,-,-,.,
CN1CC=C2C(C#N)=C(N)C(C#N)(C#N)C(c3ccncc3)C2C1 (centres undefined),.,-,27.5,.,-,-,
CCN(CC)c1ccc(N=Cc2c(O)n(-c3cc(OC)ccc3OC)c(=O)[nH]c2=O)cc1,-,-,17.9,-,-,-,
NC(=O)c1ccc(N=Cc2c(O)n(Cc3ccco3)c(=O)[nH]c2=O)cc1,-,-,-,-,-,.,
O=c1c2ccccc2[se]n1-c1ccccc1,95.3,-,74.8,-,-,79.7,
CC(C)N(C(=O)CCl)c1ccccc1,-,.,.,-,.,.,
CNc1ccc2oc(C[C@H]3O[C@@]4(CC[C@H]3C)O[C@H]([C@H](C)C(=O)c3ccc[nH]3)[C@H](C)C[C@H]4C)nc2c1C(=O)O,25.6,-,56.9,29.4,42.3,-,GSTO1 confirm=-;TDP2 inh conf=-
CNc1cc(Cl)c2nonc2c1[N+](=O)[O-],57.5,.,.,-,.,.,PRMT1 confirm=25.3
O=C1CC(c2cccnc2)=NN1c1ccccc1,-,-,52.4,46.3,-,-,TDP2 inh conf=-
O=c1c2ccccc2nc(-c2ccccc2)n1-c1ccccc1,-,-,-,-,-,.,
O=P(CCl)(Nc1ccccc1)C(Cl)(Cl)Cl (centres undefined),-,-,-,-,-,.,
CCC(C)n1c(O)c(C=Nc2cccc(C(F)(F)F)c2)c(=O)[nH]c1=S (centres undefined),-,-,21.6,-,-,-,
COC(=O)C1=C(c2cccc(OC)c2OC)C[C@@H]2CC[C@H]1N2C(=O)NCc1ccc(F)cc1,-,-,28.3,-,-,-,
Cc1c(C=C2C(=O)NC(=O)NC2=O)c(=O)n(-c2ccccc2)n1C,-,-,-,-,-,.,
Cc1ccccc1NP(=O)(Oc1ccccc1F)Oc1ccccc1F,-,-,-,-,-,.,
O=C(O)C1C2c3ccccc3C(=O)C1(C(=O)O)c1ccccc12 (centres undefined),-,.,.,-,.,.,
CCN(CC)c1ccc(N=Cc2c(O)n(CCc3ccc(OC)c(OC)c3)c(=O)[nH]c2=O)cc1,-,-,-,-,-,.,
COCCNC(=O)c1c(NC(=O)c2ccc(Br)o2)n(Cc2ccccc2)c2nc3ccccc3nc12,-,-,53.9,-,77.4,-,
CCN(CCO)c1ccc(N=Cc2c(O)n(C)c(=S)[nH]c2=O)cc1,21.2,-,39.9,-,47.6,-,
C#C[C@]1(O)CC[C@H]2[C@@H]3CCC4=Cc5nc6nc7ccccc7n6cc5C[C@]4(C)[C@H]3CC[C@@]21C,-,-,18.5,-,-,-,
CCC1=Nc2cc(C(=O)N3CCC4(CC3)OCCO4)ccc2Sc2ccc(C)cc21,-,-,-,-,-,.,
O=C1NC(=O)C(=Cc2c(Cl)cccc2Cl)C(=O)N1,31.5,.,.,-,.,.,PRMT1 confirm=-
Cc1cccc(OP(=O)(NCc2ccccc2)Oc2cccc(C)c2)c1,-,-,-,-,-,.,
O=c1cc(C2CCNCC2)[nH][nH]1,-,-,36.9,55.9,-,-,TDP2 inh conf=-
CC[C@@H](CO)NC(=O)[C@@H]1C=C2c3cccc4c3c(cn4C)C[C@H]2N(C)C1,46.6!,17.4!,22.3!,31.1!,47.8!,-,GSTO1 confirm=-;PRMT1 confirm=-;TDP2 inh conf=-
CCN(CC)c1ccc(N=Cc2c(O)n(Cc3ccco3)c(=O)[nH]c2=O)cc1,-,-,16.1,-,-,-,
